Key:
[1] = system: Candida albicans; assay: Synergistic antifungal activity against Candida albicans ATCC 90028 at 2.5 ug/ml after 48 hrs in presence of 20 ug/ml fluconazol by checkerboard assay relative to control; type: functional
Procedure, shortened: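 Checkerboard microdilution (M27-A3) on C. albicans ATCC 90028 in RPMI 1640: fluconazole (80-1.25 µg/mL) crossed with tetrazole (80-1.25 µg/mL final), incubated at 35°C for 48 h. Growth by OD405 at 18 and 48 h, endpoint taken as 100% inhibition. FIC index = sum of the two agents' FICs; <1 synergism, >1 antagonism.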

[2] = system: Candida albicans; assay: Synergistic antifungal activity against Candida albicans ATCC 90028 at 40 ug/ml after 48 hrs in presence of 1.25 ug/ml fluconazol by checkerboard assay relative to control; type: functional
Procedure, shortened: (§1)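 Checkerboard in C. albicans ATCC 90028, inoculum prepared per CLSI M27-A3 in RPMI. Fluconazole serially diluted 80-1.25 µg/mL across the plate against the partner compound at 80-1.25 µg/mL final. Incubated 48 h at 35°C. Metabolic activity read by XTT reduction at 475 nm (660 nm reference), given as % of the untreated growth control.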

[3] = system: Candida albicans; assay: Antifungal activity against Candida albicans ATCC 90028 assessed as metabolic activity at 80 ug/ml after 48 hrs in presence of 10 ug/ml fluconazol by XTT assay relative to control
[4] = system: Candida albicans; assay: Antifungal activity against Candida albicans ATCC 90028 assessed as metabolic activity at 80 ug/ml after 48 hrs in presence of 20 ug/ml fluconazol by XTT assay relative to control
[5] = system: Candida albicans; assay: Synergistic antifungal activity against Candida albicans ATCC 90028 at 40 ug/ml after 48 hrs in presence of 40 ug/ml fluconazol by checkerboard assay relative to control; type: functional; conditions: ATCC 90028, 48 h, read-out: GI; procedure, shortened: as §1
[6] = system: Candida albicans; assay: Synergistic antifungal activity against Candida albicans ATCC 90028 at 80 ug/ml after 48 hrs in presence of 1.25 ug/ml fluconazol by checkerboard assay relative to control; type: functional; procedure, shortened: as §1
[7] = system: Candida albicans; assay: Antifungal activity against Candida albicans ATCC 90028 assessed as inhibition of metabolic activity at 5 ug/ml after 48 hrs in presence of 2.5 ug/ml fluconazol by XTT assay relative to control; type: functional; conditions: values are per cent of control
Procedure, shortened: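 C. albicans ATCC 90028 in checkerboard: fluconazole serial dilutions (80-1.25 µg/mL) crossed with tetrazole (80-1.25 µg/mL final), M27-A3 inoculum in RPMI 1640, 35°C for 48 h. Metabolic activity measured by XTT reduction, read at 475 nm (660 nm reference). Activity expressed relative to untreated growth control absorbance.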

[8] = system: Candida albicans; assay: Synergistic antifungal activity against Candida albicans ATCC 90028 at 10 ug/ml after 48 hrs in presence of 10 ug/ml fluconazol by checkerboard assay relative to control; type: functional; conditions: ATCC 90028, 48 h, read-out: GI
Procedure, shortened: (§2)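 Checkerboard per M27-A3 against ATCC 90028: fluconazole at 80–1.25 µg/mL horizontally and partner compound at 80–1.25 µg/mL vertically, 100 µL yeast inoculum per well, 35°C for 48 h. After 48 h, metabolic activity was measured by XTT reduction at 475 nm (660 nm reference) relative to untreated growth control. FIC index is the sum of the FICs; <1 was defined as synergism and >1 as antagonism.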

[9] = system: Candida albicans; assay: Antifungal activity against Candida albicans ATCC 90028 at 2 ug/ml after 18 hrs relative to control; type: functional
Procedure, shortened: (§3)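 Planktonic broth microdilution per M27-A3 in MOPS-buffered RPMI 1640 (pH 7.0), final inoculum 1.8×10^3 cells/mL, compounds 0.0313–16 µg/mL from 1600 µg/mL stocks in ethanol or DMSO. Incubated at 35°C without agitation; OD405 read at 18 and 48 h. % inhibition was derived from test, sterility (no inoculum) and solvent growth-control wells. Amphotericin B at 0.5 µg/mL served as the 100% control.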

[10] = system: Candida albicans; assay: Synergistic antifungal activity against Candida albicans ATCC 90028 at 5 ug/ml after 48 hrs in presence of 1.25 ug/ml fluconazol by checkerboard assay relative to control; type: functional; procedure, shortened: as §1
[11] = system: Candida albicans; assay: Antifungal activity against Candida albicans ATCC 90028 at 0.125 ug/ml after 18 hrs relative to control; type: functional; procedure, shortened: as §3
[12] = system: Caco-2; assay: Cytotoxicity against human Caco2 cells assessed as reduction in cell viability at 0.0313 ug/ml after 18 hrs by XTT assay ralative to control; type: cell-based; conditions: caco-2, 18 h
Procedure, shortened: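 Caco-2 cells were exposed to compound at 256, 16 or 0.0313 µg/mL for 18 h, then given XTT reagent for 4–6 h. Absorbance was read at 475 nm with a 660 nm reference, and viability and toxicity were expressed as %. CC50 was taken as the concentration giving 50% viability loss. Means ± SD of three independent experiments, samples in duplicate.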

[13] = system: Candida albicans; assay: Synergistic antifungal activity against Candida albicans ATCC 90028 at 10 ug/ml after 48 hrs in presence of 20 ug/ml fluconazol by checkerboard assay relative to control; type: functional; procedure, shortened: as §2
[14] = system: Candida albicans; assay: Antifungal activity against Candida albicans ATCC 90028 at 0.0313 ug/ml after 48 hrs relative to control; type: functional
[15] = system: Candida albicans; assay: Synergistic antifungal activity against Candida albicans ATCC 90028 at 20 ug/ml after 48 hrs in presence of 10 ug/ml fluconazol by checkerboard assay relative to control; type: functional; procedure, shortened: as §1
[16] = system: Candida albicans; assay: Antifungal activity against Candida albicans ATCC 90028 at 0.0313 ug/ml after 18 hrs relative to control; type: functional
[17] = system: Candida albicans; assay: Antifungal activity against Candida albicans ATCC 90028 at 1 ug/ml after 48 hrs relative to control; type: functional; procedure, shortened: as §3
[18] = system: Candida albicans; assay: Antifungal activity against Candida albicans ATCC 90028 after 48 hrs by M27-A3 microdilution method; type: functional; conditions: ATCC 90028, 48 h
[19] = system: Candida albicans; assay: Synergistic antifungal activity against Candida albicans ATCC 90028 at 5 ug/ml after 48 hrs in presence of 10 ug/ml fluconazol by checkerboard assay relative to control; type: functional; procedure, shortened: as §1
[20] = system: Candida albicans; assay: Antifungal activity against Candida albicans ATCC 90028 assessed as metabolic activity at 1.25 ug/ml after 48 hrs in presence of 1.25 ug/ml fluconazol by XTT assay relative to control; conditions: ATCC 90028, 48 h
[21] = system: Candida albicans; assay: Synergistic antifungal activity against Candida albicans ATCC 90028 at 20 ug/ml after 48 hrs in presence of 5 ug/ml fluconazol by checkerboard assay relative to control; type: functional; procedure, shortened: as §1
[22] = system: Candida albicans; assay: Antifungal activity against Candida albicans ATCC 90028 after 48 hrs assessed as fluconazol MIC by XTT assay; type: functional; conditions: ATCC 90028, 48 h
Procedure, shortened: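 Checkerboard against strain ATCC 90028, inoculum per M27-A3: fluconazole 80-1.25 µg/mL on one axis, tetrazole 80-1.25 µg/mL on the other. Plates at 35°C for 48 h, then XTT metabolic reduction read at 475 nm (660 nm reference). Activity is the drop in mean absorbance against untreated growth control. FICs and their summed FIC index are taken at 50% reduction in metabolic activity.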

Row | SMILES | growth inhibition (GI) [1] | growth inhibition (GI) [2] | Metabolic activity [3] | Metabolic activity [4] | inhibition of growth at 40 µg/mL [5] | growth inhibition (GI) [6] | residual activity [7] | inhibition of growth at 10 µg/mL [8] | Activity [9] | growth inhibition (GI) [10] | Activity [11] | Activity [12] | growth inhibition (GI) [13] | Activity [14] | growth inhibition (GI) [15] | Activity [16] | Activity [17] | MIC [18] | growth inhibition (GI) [19] | metabolic activity at 1.25 µg/mL [20] | further results
1 | ClCCCn1nnnc1-c1ccccc1Cl | 99.53% | 99.93% | 73.98% | 70.42% | 99.4% | 100% | 68.03% | 99.7% | 97.4% | 99.79% | 100% | 0% | 99.61% | 99.38% | 99.73% | 99.51% | 98.22% | > 16 µg/mL | 99.66% | 86.4% | growth inhibition (GI) [21]: 99.02%; MIC [22]: 1.25 µg/mL
2 | Cc1ccc(-c2nnn(CCCN3CCOCC3)n2)cc1 | 98.82% | 99.57% | 11.87% | 50.83% | 99.5% | 98.77% | 100% | 99% | 95.72% | 98.77% | 99.57% | 18.76% | 98.99% | 99.56% | 99.32% | 99.87% | 96.58% | > 16 µg/mL | 98.8% | 74.3% | growth inhibition (GI) [21]: 98.27%; MIC [22]: 10 µg/mL
3 | CCOC(=O)CCn1nnc(-c2ccccc2)n1 | 99.52% | 99.56% | 52.64% | 73.11% | 99.5% | 99.97% | 80.73% | 99.4% | 99.35% | 99.71% | 99.13% | 0% | 99.46% | 99.12% | 99.52% | 99.34% | 97.51% | > 16 µg/mL | 99.57% | 87% | growth inhibition (GI) [21]: 98.72%; MIC [22]: 1.25 µg/mL
